Active and inactive are the calls of the source. The calls are words filed in the database; no cut-off is given here.
What was measured:
Rattus norvegicus [1] = experiment: Increase in uterine weight in ovariectomized rat osteopenia model at 1.4 mg/kg, po administered daily measured after 6 weeks; assay type: functional, organism-based; design: dose 1.4 mg/kg
Rattus norvegicus [2] = experiment: Decrease in tail skin temperature rise in morphine-addicted Sprague-Dawley rat hot flush model at 1.4 mg/kg, po administered daily measured for 60 mins after naloxone-induced morphine withdrawal; assay type: functional, organism-based; design: dose 1.4 mg/kg
In short: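 Adult female Sprague-Dawley rats (3 months), 8-25 per group, ovariectomized; oral gavage started 6 days post-surgery; morphine suspension 75 and 150 mg sc on treatment days 3 and 5; last day ketamine 80 mg/kg im, tail thermistor baseline ~20 min, naloxone 2.0 mg/kg sc, tail skin temperature for 60 min; multiple comparisons per time point.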

Rattus norvegicus [3] = experiment: Estrogenic activity in ovariectomized rat assessed as minor increase in uterine epithelial thickness at 1.4 mg/kg, po administered daily measured after 6 week by immunohistochemical analysis; assay type: functional, organism-based; design: dose 1.4 mg/kg
Rattus norvegicus [4] = experiment: Decrease in bone resorption in ovariectomized rat assessed as decrease in urine deoxypyridinoline level at 1.4 mg/kg, po administered daily measured after 6 weeks; assay type: functional, organism-based; design: dose 1.4 mg/kg
Rattus norvegicus [5] = experiment: Increase in uterine weight in ovariectomized rat osteopenia model at 1 mg/kg, po administered daily measured after 6 weeks; assay type: functional, organism-based; design: dose 1 mg/kg
Estrogen receptor [6] = target: T1, Estrogen receptor (Homo sapiens, UniProt P03372); experiment: Displacement of radiolabeled estrogen from estrogen receptor alpha by scintillation counting
T1 sequence (P03372 whole entry): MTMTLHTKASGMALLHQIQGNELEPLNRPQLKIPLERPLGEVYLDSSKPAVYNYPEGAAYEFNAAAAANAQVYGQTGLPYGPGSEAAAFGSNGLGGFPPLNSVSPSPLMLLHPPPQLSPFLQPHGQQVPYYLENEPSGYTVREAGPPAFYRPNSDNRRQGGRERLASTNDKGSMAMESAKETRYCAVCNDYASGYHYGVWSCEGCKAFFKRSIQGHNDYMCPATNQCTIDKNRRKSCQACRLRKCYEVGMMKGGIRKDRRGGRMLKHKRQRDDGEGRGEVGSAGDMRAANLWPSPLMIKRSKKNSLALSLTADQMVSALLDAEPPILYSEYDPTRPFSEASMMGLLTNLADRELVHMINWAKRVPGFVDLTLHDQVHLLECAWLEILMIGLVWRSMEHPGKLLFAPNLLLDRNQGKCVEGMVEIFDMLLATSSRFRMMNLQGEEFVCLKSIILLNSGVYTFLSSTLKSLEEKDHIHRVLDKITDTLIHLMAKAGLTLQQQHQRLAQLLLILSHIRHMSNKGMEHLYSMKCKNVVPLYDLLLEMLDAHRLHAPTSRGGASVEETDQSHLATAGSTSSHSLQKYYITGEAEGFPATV

[7] = Oral bioavailability in rat at 10 mg/kg administered as single dose by LC-MS/MS analysis; assay type: ADME, organism-based; details: in vivo
In short: (§1)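 Single-dose rat pharmacokinetics. IV dosing at 1-3 mg/kg as a solution in 10% β-cyclodextrin; oral gavage at 10 mg/kg as a uniform suspension in 0.5% methylcellulose. Blood (0.5 mL) collected into heparinized tubes by orbital sinus puncture after dosing. Plasma extracted into acetonitrile with an internal standard and analysed by LC-MS-MS against standards to obtain PK parameters.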

Estrogen receptor [8] = target: T1, Estrogen receptor; experiment: Antagonist activity at estrogen receptor in human Ishikawa cells assessed as 17-beta-estradiol-induced alkaline phosphatase activity after 3 days by chemiluminescence assay; assay type: functional, cell-based
[9] = AUC in rat at 10 mg/kg, po administered as single dose by LC-MS/MS analysis; assay type: ADME, organism-based; design: dose 10 mg/kg, route oral; details: plasma; in short: as §1
[10] = Cmax in rats after 10 mg/kg oral dose; assay type: ADME, organism-based; design: dose 10 mg/kg, route oral; details: rat, in vivo; in short: as §1
Rattus norvegicus [11] = species: Rattus norvegicus; experiment: animal or person; assay type: functional; details: Uterus, 72 h, route oral
Estrogen receptor beta = Estrogen receptor beta (Homo sapiens, UniProt Q92731); experiment: Inhibition of fluormone ES2 binding to estrogen receptor beta after 1 hr by fluorescence polarization assay
[12] = Tmax in rat at 10 mg/kg, po administered as single dose by LC-MS/MS analysis; assay type: ADME, organism-based; design: dose 10 mg/kg, route oral; details: in vivo; in short: as §1
[13] = Half life in rat at 10 mg/kg, po administered as single dose by LC-MS/MS analysis; assay type: ADME, organism-based; design: dose 10 mg/kg, route oral; details: in vivo; in short: as §1

Sequence of Estrogen receptor beta (Q92731 whole entry): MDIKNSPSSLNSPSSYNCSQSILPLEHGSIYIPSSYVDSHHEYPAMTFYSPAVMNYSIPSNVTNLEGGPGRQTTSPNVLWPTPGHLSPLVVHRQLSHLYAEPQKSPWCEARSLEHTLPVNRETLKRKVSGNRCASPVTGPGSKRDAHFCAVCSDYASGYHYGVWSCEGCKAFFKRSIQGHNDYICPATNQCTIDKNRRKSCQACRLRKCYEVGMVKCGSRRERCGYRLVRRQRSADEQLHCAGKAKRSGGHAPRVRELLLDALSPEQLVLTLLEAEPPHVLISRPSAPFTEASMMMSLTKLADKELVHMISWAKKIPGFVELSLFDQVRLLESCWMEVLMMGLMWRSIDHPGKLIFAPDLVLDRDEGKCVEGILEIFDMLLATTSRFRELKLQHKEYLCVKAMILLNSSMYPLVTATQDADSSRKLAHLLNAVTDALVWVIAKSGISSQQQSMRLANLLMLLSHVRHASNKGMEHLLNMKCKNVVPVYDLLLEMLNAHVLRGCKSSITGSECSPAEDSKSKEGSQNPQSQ

Row | Compound | IC50 (Estrogen receptor [6]) | IC50 (Estrogen receptor [8]) | IC50 (Estrogen receptor beta) | inhibition in vivo at 1 mg/kg (Rattus norvegicus [11]) | further results
1 | CC(C)(C)C(=O)Oc1ccc2c(c1)O[C@H](c1ccc(OCCN3CCCCC3)cc1)C1=C2COc2cc(OC(=O)C(C)(C)C)ccc21 |  |  |  |  | Activity (Rattus norvegicus [1]): Active; Activity (Rattus norvegicus [2]): Active; Activity (Rattus norvegicus [3]): Active; Activity (Rattus norvegicus [4]): Active; Activity (Rattus norvegicus [5]): inactive
2 | Oc1ccc2c(c1)O[C@H](c1ccc(OCCN3CCSCC3)cc1)C1=C2CCOc2cc(O)ccc21 | 1.2 nM | 87 nM | 27 nM | 85% | bioavailability [7]: 9%; AUC [9]: 1530 ng·h/mL; Cmax [10]: 89 ng/mL; Tmax [12]: 4.8 h; half-life [13]: 5.28 h
3 | CCN(CC)CCOc1ccc([C@H]2Oc3ccccc3C3=C2c2ccc(O)cc2OCC3)cc1 | 5 nM | 113 nM | 108 nM | 80% | 
4 | Oc1ccc2c(c1)OCCC1=C2[C@H](c2ccc(OCCN3CCCCCC3)cc2)Oc2ccccc21 | 4.5 nM | 68 nM | 22 nM | 28% | 

More lines, main results first:

Row | IC50 (Estrogen receptor [6]) | IC50 (Estrogen receptor [8]) | IC50 (Estrogen receptor beta) | Compound | inhibition in vivo at 1 mg/kg (Rattus norvegicus [11]) | further results
5 | 111 nM | > 10000 nM | 390 nM | Oc1ccc2c(c1)O[C@@H](c1ccc(OCCN3CCSCC3)cc1)C1=C2CCOc2cc(O)ccc21 | 0% | 
6 | 3.3 nM | 61 nM | 23 nM | CN(C)CCOc1ccc([C@H]2Oc3cc(O)ccc3C3=C2c2ccc(O)cc2OCC3)cc1 | 25% | 
7 | 4 nM | 144 nM | 41 nM | Oc1ccc2c(c1)O[C@@H](c1ccc(OCCN3CCCCCC3)cc1)C1=C2CCOc2ccccc21 | 7% | 
8 | 6.3 nM | 25.9 nM | 63 nM | COc1ccc2c(c1)O[C@@H](c1ccc(OCCN3CCCCC3)cc1)C1=C2CCOc2cc(O)ccc21 | 12% | 
9 | 3.3 nM | 81 nM | 66 nM | Oc1ccc2c(c1)OCCC1=C2[C@@H](c2ccc(OCCN3CCCCCC3)cc2)Oc2cc(F)ccc21 | 22% | 
